Data: ChEMBL document CHEMBL1649105, “Development of Selective LH Receptor Agonists by Heterodimerization with a FSH Receptor Antagonist” (ACS Med Chem Lett, 2011)
Activity calls are given as the source filed them. The rule behind the calls is not given here.

Legend:
[1] = molecular target: T1, Lutropin-choriogonadotropic hormone receptor (Homo sapiens, UniProt P22888); assay: Agonist activity at human LH receptor expressed in CHO-K1 cells assessed as stimulation of luciferase activity by CRE-driven luciferase reporter gene assay; type: functional, cell-based
T1 sequence (P22888 whole entry): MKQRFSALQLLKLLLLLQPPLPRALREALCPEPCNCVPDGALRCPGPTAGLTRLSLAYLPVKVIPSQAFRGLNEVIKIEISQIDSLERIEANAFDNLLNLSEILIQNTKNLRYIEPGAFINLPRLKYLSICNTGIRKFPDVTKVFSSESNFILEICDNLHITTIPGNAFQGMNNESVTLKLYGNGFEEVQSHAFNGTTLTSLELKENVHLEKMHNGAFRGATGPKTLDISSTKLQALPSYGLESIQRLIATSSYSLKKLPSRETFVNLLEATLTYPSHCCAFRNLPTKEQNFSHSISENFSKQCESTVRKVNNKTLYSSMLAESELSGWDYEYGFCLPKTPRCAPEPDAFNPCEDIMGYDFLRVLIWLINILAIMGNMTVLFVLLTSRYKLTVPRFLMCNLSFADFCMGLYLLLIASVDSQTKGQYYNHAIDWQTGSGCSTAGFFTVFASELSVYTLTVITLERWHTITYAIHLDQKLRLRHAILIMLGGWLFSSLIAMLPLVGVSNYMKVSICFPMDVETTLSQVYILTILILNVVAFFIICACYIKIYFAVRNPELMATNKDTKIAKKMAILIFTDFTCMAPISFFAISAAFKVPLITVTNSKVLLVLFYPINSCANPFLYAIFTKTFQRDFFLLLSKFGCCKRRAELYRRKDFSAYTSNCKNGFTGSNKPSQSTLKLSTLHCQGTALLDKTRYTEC
Method in brief: (§1)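 EC50 or IC50 values were fitted from concentration–effect curves. Data come from two independent experiments, each run in duplicate, with SD generally below 0.3.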

[2] = molecular target: T1, Lutropin-choriogonadotropic hormone receptor; assay: Antagonist activity at human LH receptor expressed in CHO-K1 cells assessed as inhibition of LH-induced luciferase activity by CRE-driven luciferase reporter gene assay; type: functional, cell-based
[3] = molecular target: T2, Follicle-stimulating hormone receptor (Homo sapiens, UniProt P23945); assay: Agonist activity at human FSHR receptor expressed in CHO-K1 cells assessed as stimulation of luciferase activity by CRE-driven luciferase reporter gene assay; type: functional, cell-based; method in brief: as §1
T2 sequence (P23945 whole entry): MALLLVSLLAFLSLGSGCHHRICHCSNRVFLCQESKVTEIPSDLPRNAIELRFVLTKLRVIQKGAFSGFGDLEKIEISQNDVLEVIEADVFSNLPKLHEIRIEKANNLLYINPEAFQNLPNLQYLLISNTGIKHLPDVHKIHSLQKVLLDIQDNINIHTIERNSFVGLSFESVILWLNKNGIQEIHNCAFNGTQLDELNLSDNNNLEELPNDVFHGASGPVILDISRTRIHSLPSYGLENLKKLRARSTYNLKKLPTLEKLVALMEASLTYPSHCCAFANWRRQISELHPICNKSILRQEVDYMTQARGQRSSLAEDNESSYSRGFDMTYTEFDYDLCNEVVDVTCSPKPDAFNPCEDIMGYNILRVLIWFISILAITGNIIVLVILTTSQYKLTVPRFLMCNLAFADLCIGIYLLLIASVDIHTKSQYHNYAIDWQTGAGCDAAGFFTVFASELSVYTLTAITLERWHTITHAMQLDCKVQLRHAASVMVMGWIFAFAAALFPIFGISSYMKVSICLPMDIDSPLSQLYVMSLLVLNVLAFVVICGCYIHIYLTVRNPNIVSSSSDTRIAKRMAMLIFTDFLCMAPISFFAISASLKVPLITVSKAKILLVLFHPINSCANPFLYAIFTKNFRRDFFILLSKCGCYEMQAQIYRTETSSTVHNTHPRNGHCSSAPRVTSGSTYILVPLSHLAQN

[4] = molecular target: T2, Follicle-stimulating hormone receptor; assay: Antagonist activity at human FSHR receptor expressed in CHO-K1 cells assessed as inhibition of FSH-induced luciferase activity by CRE-driven luciferase reporter gene assay relative to control
[5] = molecular target: T3, Follicle-stimulating hormone receptor (Homo sapiens) (UniProt P23945); assay: Antagonist activity at human FSHR receptor expressed in CHO-K1 cells assessed as inhibition of FSH-induced luciferase activity at 10 uM by CRE-driven luciferase reporter gene assay relative to control
T3 sequence (whole entry): T2 sequence (P23945 whole entry)

[6] = molecular target: T3, Follicle-stimulating hormone receptor (Homo sapiens); assay: Agonist activity at human FSHR receptor expressed in CHO-K1 cells assessed as stimulation of luciferase activity at 10 uM by CRE-driven luciferase reporter gene assay relative to control; type: functional, cell-based
[7] = molecular target: T3, Follicle-stimulating hormone receptor (Homo sapiens); assay: Agonist activity at human FSHR receptor expressed in CHO-K1 cells assessed as stimulation of luciferase activity by CRE-driven luciferase reporter gene assay relative to control; type: functional, cell-based

EC50 ([1]; read-out: EC50) [nM] | inhibition [2] | EC50 ([3]; cho-k1) | IC50 ([4]; read-out: IC50) [nM] | Imax [5] [%] | Emax [6] [%] | IC50 ([4]; cho-k1) | EC50 ([3]; read-out: EC50) [nM] | Emax [7] [%] | EC50 ([1]; cho-k1) | SMILES
55 | inactive | Not Active | 1020 | 72 |  |  |  |  |  | CSc1nc(-c2cccc(NCC(=O)NCc3cn(CCOCCOCCOCCOCCn4cc(COc5ccc([C@@]6(C)CC(C)(C)N(C(C)=O)c7ccc(NC(=O)c8ccc(-c9ccccc9)cc8)cc76)cc5)nn4)nn3)c2)c2c(N)c(C(=O)NC(C)(C)C)sc2n1
27 | inactive | Not Active |  | 75 |  |  |  |  |  | CSc1nc(-c2cccc(NCC(=O)NCc3cn(CCOCCn4cc(COc5ccc([C@@]6(C)CC(C)(C)N(C(C)=O)c7ccc(NC(=O)c8ccc(-c9ccccc9)cc8)cc76)cc5)nn4)nn3)c2)c2c(N)c(C(=O)NC(C)(C)C)sc2n1
43 | inactive | Not Active | 920 | 73 |  |  |  |  |  | CSc1nc(-c2cccc(NCC(=O)NCc3cn(CCOCCOCCn4cc(COc5ccc([C@@]6(C)CC(C)(C)N(C(C)=O)c7ccc(NC(=O)c8ccc(-c9ccccc9)cc8)cc76)cc5)nn4)nn3)c2)c2c(N)c(C(=O)NC(C)(C)C)sc2n1
1 | inactive |  |  |  |  | Not Active | 126 | 78 |  | C#CCNC(=O)CNc1cccc(-c2nc(SC)nc3sc(C(=O)NC(C)(C)C)c(N)c23)c1
24 | inactive |  |  |  | 43 | Not Active |  |  |  | CSc1nc(-c2cccc(NCC(=O)NCc3cn(CCn4cc(COc5ccc([C@]6(C)CC(C)(C)N(C(C)=O)c7ccc(NC(=O)c8ccc(-c9ccccc9)cc8)cc76)cc5)nn4)nn3)c2)c2c(N)c(C(=O)NC(C)(C)C)sc2n1

More lines, now with the values behind:

SMILES | EC50 ([1]; read-out: EC50) [nM] | inhibition [2] | EC50 ([3]; cho-k1) | IC50 ([4]; read-out: IC50) [nM] | Imax [5] [%] | Emax [6] [%] | IC50 ([4]; cho-k1) | EC50 ([3]; read-out: EC50) [nM] | Emax [7] [%] | EC50 ([1]; cho-k1)
CSc1nc(-c2cccc(NCC(=O)NCc3cn(CCOCCn4cc(COc5ccc([C@]6(C)CC(C)(C)N(C(C)=O)c7ccc(NC(=O)c8ccc(-c9ccccc9)cc8)cc76)cc5)nn4)nn3)c2)c2c(N)c(C(=O)NC(C)(C)C)sc2n1 | 80 | inactive |  |  |  | 44 | Not Active |  |  | 
CSc1nc(-c2cccc(NCC(=O)NCc3cn(CCOCCOCCN=[N+]=[N-])nn3)c2)c2c(N)c(C(=O)NC(C)(C)C)sc2n1 | 5 | inactive |  |  |  |  | Not Active | 397 | 81 | 
C#CCOc1ccc([C@@]2(C)CC(C)(C)N(C(C)=O)c3ccc(NC(=O)c4ccc(-c5ccccc5)cc4)cc32)cc1 |  | inactive | Not Active | 39 |  |  |  |  |  | Not Active
CSc1nc(-c2cccc(NCC(=O)NCc3cn(CCOCCOCCOCCn4cc(COc5ccc([C@]6(C)CC(C)(C)N(C(C)=O)c7ccc(NC(=O)c8ccc(-c9ccccc9)cc8)cc76)cc5)nn4)nn3)c2)c2c(N)c(C(=O)NC(C)(C)C)sc2n1 | 57 | inactive |  |  |  | 31 | Not Active |  |  | 
CSc1nc(-c2cccc(NCC(=O)NCc3cn(CCOCCOCCOCCOCCn4cc(COc5ccc([C@]6(C)CC(C)(C)N(C(C)=O)c7ccc(NC(=O)c8ccc(-c9ccccc9)cc8)cc76)cc5)nn4)nn3)c2)c2c(N)c(C(=O)NC(C)(C)C)sc2n1 | 39 | inactive |  |  |  | 39 | Not Active |  |  | 
CC(=O)N1c2ccc(NC(=O)c3ccc(-c4ccccc4)cc3)cc2[C@@](C)(c2ccc(OCc3cn(CCOCCOCCN=[N+]=[N-])nn3)cc2)CC1(C)C |  | inactive | Not Active | 324 |  |  |  |  |  | Not Active
CSc1nc(-c2cccc(NCC(=O)NCc3cn(CCOCCOCCn4cc(COc5ccc([C@]6(C)CC(C)(C)N(C(C)=O)c7ccc(NC(=O)c8ccc(-c9ccccc9)cc8)cc76)cc5)nn4)nn3)c2)c2c(N)c(C(=O)NC(C)(C)C)sc2n1 | 75 | inactive |  |  |  | 18 | Not Active |  |  | 
CSc1nc(-c2cccc(NCC(=O)NCc3cn(CCn4cc(COc5ccc([C@@]6(C)CC(C)(C)N(C(C)=O)c7ccc(NC(=O)c8ccc(-c9ccccc9)cc8)cc76)cc5)nn4)nn3)c2)c2c(N)c(C(=O)NC(C)(C)C)sc2n1 | 10 | inactive | Not Active |  | 65 |  |  |  |  | 
CSc1nc(-c2cccc(NCC(=O)NCc3cn(CCOCCOCCOCCn4cc(COc5ccc([C@@]6(C)CC(C)(C)N(C(C)=O)c7ccc(NC(=O)c8ccc(-c9ccccc9)cc8)cc76)cc5)nn4)nn3)c2)c2c(N)c(C(=O)NC(C)(C)C)sc2n1 | 61 | inactive | Not Active | 1660 | 65 |  |  |  |  | 
